According to ChEMBL document CHEMBL4190373, “Tumor Targeting with Novel Pyridyl 6-Substituted Pyrrolo[2,3- d]Pyrimidine Antifolates via Cellular Uptake by Folate Receptor α and the Proton-Coupled Folate Transporter and Inhibition of De Novo Purine Nucleotide Biosynthesis” (J Med Chem, 2018):
Activity calls are given as the source filed them. No cut-off for these calls is given here.

Key:
[1] = Growth inhibition of Chinese hamster R2(VC) cells after 96 hrs celltiter-blue assay; settings: Cricetulus griseus
Outline: (§1)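 CHO sublines expressing human PCFT (R2/PCFT4) or RFC (PC43-10), transporter-null R2, and empty-vector R2(VC). Continuous drug up to 1000 nM, up to 96 h, CellTiter-Blue fluorescence.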

KB [2] = assay: Antiproliferative activity against human KB cells expressing human RFC/FR-alpha/PCFT assessed as reduction in cell viability measured after 96 hrs in presence of folic acid by Cell-Titer Blue assay; assay type: functional, cell-based
[3] = Cytotoxicity in RFC-null Chinese hamster R2 cells assessed as reduction in cell viability measured after 96 hrs by Cell-Titer Blue assay; assay type: cell-based; settings: Cricetulus griseus, R2, 96 h; outline: as §1
KB [4] = assay: Antiproliferative activity against human KB cells expressing human RFC/FR-alpha/PCFT assessed as reduction in cell viability measured after 96 hrs by Cell-Titer Blue assay; assay type: functional, cell-based
[5] = target: Folate receptor alpha (Homo sapiens) (UniProt P15328); assay: Displacement of [3H]folic acid from human FR-alpha receptor expressed in Chinese hamster RT16 cells measured after 15 mins; assay type: cell-based
Chain of Folate receptor alpha (Homo sapiens) (P15328 25-234 limits assumed): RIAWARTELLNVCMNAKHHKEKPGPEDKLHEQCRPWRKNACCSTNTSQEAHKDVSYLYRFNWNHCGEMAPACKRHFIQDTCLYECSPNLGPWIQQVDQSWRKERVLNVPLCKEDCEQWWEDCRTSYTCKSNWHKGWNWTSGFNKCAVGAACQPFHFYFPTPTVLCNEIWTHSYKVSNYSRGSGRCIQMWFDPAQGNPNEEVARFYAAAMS
Outline: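 RT16 (FRα) or D4 (FRβ) CHO cells, ~5 x 10^6 per dish, stripped of bound folate with pH 3.5 acetate buffer. Then incubated in HEPES-buffered saline pH 7.4 with 50 nM [3H]folic acid ± unlabeled ligand 1-1000 nM. Bound label normalized to protein. […] Mean ± SE, 3 experiments.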

[6] = target: T1, Proton-coupled folate transporter (Homo sapiens) (UniProt Q96NT5); assay: Inhibition of [3H]MTX uptake at human PCFT expressed in Chinese hamster R2/PCFT4 cells at 10 uM at pH 6.8 by scintillation counting method relative to control; assay type: cell-based
T1 sequence (whole entry): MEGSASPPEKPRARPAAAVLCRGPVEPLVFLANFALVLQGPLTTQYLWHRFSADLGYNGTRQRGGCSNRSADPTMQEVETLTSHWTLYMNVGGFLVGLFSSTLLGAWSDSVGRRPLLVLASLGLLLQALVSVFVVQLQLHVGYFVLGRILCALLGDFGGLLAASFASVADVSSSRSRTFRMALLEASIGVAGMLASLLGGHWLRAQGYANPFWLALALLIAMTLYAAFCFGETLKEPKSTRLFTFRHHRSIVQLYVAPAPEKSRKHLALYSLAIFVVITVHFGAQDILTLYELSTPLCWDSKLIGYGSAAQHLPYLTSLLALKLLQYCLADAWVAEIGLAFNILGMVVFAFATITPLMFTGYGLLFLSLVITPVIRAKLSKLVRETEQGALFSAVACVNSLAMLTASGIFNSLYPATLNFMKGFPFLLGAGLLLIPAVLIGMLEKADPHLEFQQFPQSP
Outline: (§2)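 Buffers: MES-buffered saline pH 5.5 or HEPES-buffered saline pH 6.8, with 1 or 10 µM inhibitor. Quenched with ice-cold DPBS, counted by scintillation, normalized to protein and untreated controls. Mean ± SE, 3 experiments.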

[7] = target: T1, Proton-coupled folate transporter (Homo sapiens); assay: Inhibition of [3H]MTX uptake at human PCFT expressed in Chinese hamster R2/PCFT4 cells at 10 uM at pH 5.5 by scintillation counting method relative to control; assay type: cell-based; outline: as §2
IGROV-1 = assay: Antiproliferative activity against human IGROV1 cells expressing human FR-alpha/PCFT assessed as reduction in cell viability measured after 96 hrs in presence of folic acid by Cell-Titer Blue assay; assay type: functional, cell-based; settings: IGROV-1, 96 h
Outline: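 IGROV1 growth inhibition in folate-free RPMI 1640 with 10% dialyzed FBS, 2 nM leucovorin and 2 mM L-glutamine, with 200 nM folic acid added to block FR-mediated uptake. Drug present continuously up to 1000 nM for up to 96 h. Readout by CellTiter-Blue fluorescence.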

[8] = target: T1, Proton-coupled folate transporter (Homo sapiens); assay: Inhibition of [3H]MTX uptake at human PCFT expressed in Chinese hamster R2/PCFT4 cells at 1 uM at pH 5.5 by scintillation counting method relative to control; assay type: cell-based; outline: as §2
[9] = target: T1, Proton-coupled folate transporter (Homo sapiens); settings: 1 uM
[10] = target: Folate receptor beta (Homo sapiens) (UniProt P14207); assay: Displacement of [3H]folic acid from human FR-beta receptor expressed in Chinese hamster D4 cells measured after 15 mins; assay type: cell-based
Chain of Folate receptor beta (Homo sapiens) (P14207 17-230 limits assumed): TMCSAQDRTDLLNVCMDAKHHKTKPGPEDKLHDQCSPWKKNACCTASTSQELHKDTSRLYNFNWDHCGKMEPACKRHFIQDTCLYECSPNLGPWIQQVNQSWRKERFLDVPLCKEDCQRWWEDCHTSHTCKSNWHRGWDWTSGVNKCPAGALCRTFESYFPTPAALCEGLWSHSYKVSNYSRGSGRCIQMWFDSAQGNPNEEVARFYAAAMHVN

KB [11] = assay: Antiproliferative activity against human KB cells expressing human RFC/FR-alpha/PCFT assessed as reduction in cell viability up to 1000 nM measured after 96 hrs in presence of thymidine by Cell-Titer Blue assay; assay type: functional, cell-based
KB [12] = assay: Antiproliferative activity against human KB cells expressing human RFC/FR-alpha/PCFT assessed as reduction in cell viability up to 1000 nM measured after 96 hrs in presence of AICA by Cell-Titer Blue assay; assay type: functional, cell-based
KB [13] = assay: Antiproliferative activity against human KB cells expressing human RFC/FR-alpha/PCFT assessed as reduction in cell viability up to 1000 nM measured after 96 hrs in presence of adenosine by Cell-Titer Blue assay; assay type: functional, cell-based
[14] = target: T2, Trifunctional purine biosynthetic protein adenosine-3 (Homo sapiens, UniProt P22102); assay: Inhibition of GARFTase in human KB cells assessed as decrease in [14C]formyl GAR accumulation preincubated for 30 mins followed by [14C]glycine addition measured after 15 hrs in presence of azaserine by ion-exchange chromatographic assay; assay type: cell-based
T2 sequence (P22102 whole entry): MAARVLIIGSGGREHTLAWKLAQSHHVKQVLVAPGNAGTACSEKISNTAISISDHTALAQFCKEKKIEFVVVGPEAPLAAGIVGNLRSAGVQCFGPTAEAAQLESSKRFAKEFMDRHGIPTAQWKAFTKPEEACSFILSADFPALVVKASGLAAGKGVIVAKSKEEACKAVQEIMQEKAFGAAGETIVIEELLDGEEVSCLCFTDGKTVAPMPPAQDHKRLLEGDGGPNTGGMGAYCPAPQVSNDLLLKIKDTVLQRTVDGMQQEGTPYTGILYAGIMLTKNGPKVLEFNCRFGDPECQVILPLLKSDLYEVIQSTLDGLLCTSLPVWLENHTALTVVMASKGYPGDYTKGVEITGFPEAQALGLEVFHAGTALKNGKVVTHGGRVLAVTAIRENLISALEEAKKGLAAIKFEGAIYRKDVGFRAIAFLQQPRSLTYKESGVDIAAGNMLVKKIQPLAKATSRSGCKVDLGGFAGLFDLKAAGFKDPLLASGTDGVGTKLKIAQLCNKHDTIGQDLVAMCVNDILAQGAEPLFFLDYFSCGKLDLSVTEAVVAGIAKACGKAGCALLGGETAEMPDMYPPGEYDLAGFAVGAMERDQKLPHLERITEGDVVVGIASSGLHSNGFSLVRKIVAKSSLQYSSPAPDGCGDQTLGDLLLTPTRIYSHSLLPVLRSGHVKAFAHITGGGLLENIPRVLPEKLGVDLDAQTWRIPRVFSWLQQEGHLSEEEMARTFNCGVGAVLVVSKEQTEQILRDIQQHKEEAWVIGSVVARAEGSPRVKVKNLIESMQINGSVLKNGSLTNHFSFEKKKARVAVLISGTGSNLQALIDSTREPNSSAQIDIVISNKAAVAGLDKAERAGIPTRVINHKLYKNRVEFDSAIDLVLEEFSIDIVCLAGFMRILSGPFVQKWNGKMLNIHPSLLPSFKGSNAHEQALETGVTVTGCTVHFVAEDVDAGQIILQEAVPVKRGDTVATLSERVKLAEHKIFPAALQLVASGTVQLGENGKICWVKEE

[15] = target: T1, Proton-coupled folate transporter (Homo sapiens); assay: Inhibition of [3H]MTX uptake at human PCFT expressed in Chinese hamster R2/PCFT4 cells at 1 to 10 uM at pH 5.5 to 6.8 by scintillation counting method; assay type: cell-based; outline: as §2

| IC50 (KB [4]) [µM] | Structure (SMILES) | IC50 [1] [µM] | IC50 (KB [2]) [µM] | IC50 [3] [µM] | inhibition [5] | further results |
| --- | --- | --- | --- | --- | --- | --- |
|  | CN(Cc1cnc2nc(N)nc(N)c2n1)c1ccc(C(=O)N[C@@H](CCC(=O)O)C(=O)O)cc1 [METHOTREXATE] | > 1 |  |  |  |  |
| > 1 | Nc1nc2[nH]c(CCC#Cc3ccc(C(=O)N[C@@H](CCC(=O)O)C(=O)O)cn3)cc2c(=O)[nH]1 | > 1 | > 1 | > 1 |  |  |
|  | Nc1nc2[nH]c(CCCCc3ccc(C(=O)N[C@@H](CCC(=O)O)C(=O)O)cc3)cc2c(=O)[nH]1 | > 1 | > 1 | > 1 | Active | inhibition [6]: 35%; inhibition [7]: > 90%; IC50 (IGROV-1): > 1 µM; inhibition [8]: 50%; inhibition [9]: 0% |
| > 1 | Nc1nc2[nH]c(CCC#Cc3ccc(C(=O)N[C@@H](CCC(=O)O)C(=O)O)nc3)cc2c(=O)[nH]1 | > 1 | > 1 | > 1 |  |  |
|  | CN(Cc1cnc2nc(N)nc(N)c2n1)c1ccc(C(=O)N[C@@H](CCCNC(=O)c2ccccc2C(=O)O)C(=O)O)cc1 |  |  |  |  | inhibition [15]: inactive |

| Structure (SMILES) | IC50 (KB [4]) [µM] | IC50 [1] [µM] | IC50 (KB [2]) [µM] | IC50 [3] [µM] | inhibition [5] | further results |
| --- | --- | --- | --- | --- | --- | --- |
| Nc1nc2[nH]c(CCCCc3ccc(C(=O)N[C@@H](CCC(=O)O)C(=O)O)cn3)cc2c(=O)[nH]1 | 0.0174 | > 1 | > 1 | > 1 | Active | inhibition [10]: Active; Activity (KB [11]): Active; Activity (KB [12]): inactive; Activity (KB [13]): inactive; IC50 [14]: 0.0048 µM |
